{"source": "ChEMBL document CHEMBL4350999", "about": "“Enhanced tumor retention of NTSR1-targeted agents by employing a hydrophilic cysteine cathepsin inhibitor” (Eur J Med Chem, 2019)", "key": {"[1]": {"experiment": "Drug uptake in bone of SCID mouse xenografted with human HT-29 cells using 177Lu labelled compound at 0.37 MBq/mouse, iv co-treated with D-lysine at 40 mg/kg measured at 24 hrs by gamma counter analysis", "format": "ADME, organism-based, Bone element", "conditions": "in vivo", "summary_of_the_method": "(§1)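 Female SCID mice bore s.c. HT-29 xenografts (5 × 10^6 cells in Matrigel, about 80 mm3). D-lysine 40 mg/kg was co-injected i.v. with 10 μCi (0.37 MBq) of purified 177Lu-conjugate. Tissues were harvested at 24 h, weighed and gamma-counted, reported as %ID/g; mean ± SD, n = 5.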"}, "[2]": {"experiment": "Drug uptake in muscle of SCID mouse xenografted with human HT-29 cells using 177Lu labelled compound at 0.37 MBq/mouse, iv co-treated with D-lysine at 40 mg/kg measured at 24 hrs by gamma counter analysis", "format": "ADME, organism-based, Muscle tissue", "conditions": "in vivo", "summary_of_the_method": "as §1"}, "[3]": {"target": "T1, Procathepsin L (Homo sapiens, UniProt P07711)", "T1 sequence (P07711 114-333 limits assumed)": "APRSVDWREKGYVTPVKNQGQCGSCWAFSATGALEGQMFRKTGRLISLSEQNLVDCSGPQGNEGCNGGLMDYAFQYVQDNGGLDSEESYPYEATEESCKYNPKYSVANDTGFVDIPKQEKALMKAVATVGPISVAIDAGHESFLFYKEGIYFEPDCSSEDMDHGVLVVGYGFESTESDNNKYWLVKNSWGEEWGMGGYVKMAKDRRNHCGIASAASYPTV", "experiment": "Binding affinity to cathepsin L in human HT-29 cells assessed as intracellular adduct formation at 0.74 MBq incubated for 4 hrs in presence of E-64 using 177Lu labelled compound by SDS-PAGE analysis", "format": "cell-based", "design": "dose or concentration left out as unconfirmed", "summary_of_the_method": "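HT-29 cells (1 × 10^6/well) incubated 4 h at 37 °C with 177Lu conjugate (20 μCi, 0.74 MBq) in 1 mL medium, with or without E-64 (10 μM) or NTSR1 peptide N1 (20 μM). Cells washed and refed; at set times cells pooled, RIPA-lysed with protease inhibitor. Lysates heated 85 °C 2 min, run on 16% tris-glycine SDS-PAGE, and phosphor autoradiography taken after 72 h exposure.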"}, "[4]": {"experiment": "Drug uptake in stomach of SCID mouse xenografted with human HT-29 cells using 177Lu labelled compound at 0.37 MBq/mouse, iv co-treated with D-lysine at 40 mg/kg measured at 24 hrs by gamma counter analysis", "format": "ADME, organism-based", "conditions": "in vivo", "summary_of_the_method": "(§2)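 HT-29 s.c. xenografts in female SCID mice. 177Lu conjugate given i.v. by tail vein at 10 μCi (0.37 MBq)/mouse, co-injected with D-lysine 40 mg/kg. Tissues were taken at 24 h, weighed and gamma counted. Uptake expressed as %ID/g (n = 5, mean ± SD); tumor-to-tissue ratios derived from these values.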"}, "[5]": {"experiment": "Ratio of drug uptake in SCID mouse xenograted with human HT-29 cells assessed as tumour retention to drug uptake in kidney of SCID mouse xenografted with human HT-29 cells cotreated with D-lysine at 40 mg/kg measured after 24 hrs using 177Lu labelled compound", "format": "ADME, organism-based, Tumor/Kidney", "conditions": "in vivo", "summary_of_the_method": "as §2"}, "[6]": {"experiment": "Ratio of drug uptake in SCID mouse xenograted with human HT-29 cells assessed as tumour retention to drug uptake in small intestine of SCID mouse xenografted with human HT-29 cells cotreated with D-lysine at 40 mg/kg measured after 24 hrs using 177Lu labelled compound", "format": "ADME, organism-based, Tumor/Small intestine", "conditions": "in vivo"}, "[7]": {"experiment": "Drug uptake in kidney of SCID mouse xenografted with human HT-29 cells using 177Lu labelled compound at 0.37 MBq/mouse, iv co-treated with D-lysine at 40 mg/kg measured at 24 hrs by gamma counter analysis", "format": "ADME, organism-based", "conditions": "in vivo", "summary_of_the_method": "as §1"}, "[8]": {"experiment": "Ratio of drug uptake in SCID mouse xenograted with human HT-29 cells assessed as tumour retention to drug uptake in blood of SCID mouse xenografted with human HT-29 cells cotreated with D-lysine at 40 mg/kg measured after 24 hrs using 177Lu labelled compound", "format": "ADME, organism-based, Tumor/Blood", "summary_of_the_method": "as §2"}, "[9]": {"experiment": "Drug retention in kidney lysates of mouse xenografted with human HT-29 cells assessed as macromolecule associated radioactivity at 29.6 MBq co-treated with D-lysine measured after 72 hrs using 177Lu labelled compound by gamma conter analysis relative to control", "format": "ADME, tissue-based", "conditions": "in vivo"}, "[10]": {"experiment": "Drug localization in endolysosomal compartment of human HT-29 cells assessed as co-localization efficiency at 5 uM incubated for 2 hrs and measured over 24 hrs using natEu labelled compound by lysotracker green staining based confocal microscopic analysis relative to control", "format": "ADME, subcellular", "conditions": "ht-29, 5 µM", "summary_of_the_method": "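HT-29 cells (1.25 × 10^5/well) loaded with natEu conjugate (5 μM), washed, then chased in fresh medium up to 24 h. Lysotracker Green (100 nM) applied 2 h before each read; cells fixed and imaged confocally at 405/488 nm. Per-cell mean fluorescence and Lysotracker co-localization quantified.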"}, "[11]": {"target": "T1, Procathepsin L", "experiment": "Binding affinity to human liver cathepsin L assessed as protein-conjugate adduct formation at 0.74 MBq incubated for 30 mins in presence of DOTA-beta-ala-[N-alpha-Me8, Dmt11, Tle12] NT6-13 using 177Lu labelled compound by SDS-PAGE analysis", "conditions": "0.74 M", "summary_of_the_method": "(§3)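 Purified human liver CatB or CatL (3 nM) in 50 mM sodium acetate/1 mM EDTA pH 5.0 incubated 30 min with 177Lu conjugate (500,000 cpm) in Tris/MgCl2/DTT buffer pH 5.5, alone or with E-64 (10 μM) or N1 (20 μM). Mixtures heated 85 °C 2 min, run on 16% tris-glycine gel at 110 V for 90 min, and read by phosphor autoradiography.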"}, "[12]": {"experiment": "Drug uptake in pancreas of SCID mouse xenografted with human HT-29 cells pretreated for 1 hr with colchicine at 1 mg/kg, ip followed by 177Lu labelled compound at 0.37 MBq/mouse, iv measured at 24 hrs by gamma counter analysis", "format": "ADME, organism-based", "conditions": "in vivo", "summary_of_the_method": "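HT-29 flank xenografts in female SCID mice (5 × 10^6 cells in Matrigel, about 80 mm3). Colchicine 1 mg/kg was given i.p. before a tail-vein injection of 10 μCi (0.37 MBq) of purified 177Lu-conjugate. Tissues were taken at 24 h, weighed and gamma-counted as %ID/g; mean ± SD, n = 5.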"}, "[13]": {"experiment": "Drug retention in kidney of mouse xenografted with human HT-29 cells assessed as reduction in tissue-conjugate adduct formation at 29.6 MBq co-treated with D-lysine at 40 mg/kg measured after 72 hrs using 177Lu labelled compound by SDS-PAGE analysis", "format": "ADME, organism-based", "conditions": "in vivo"}, "[14]": {"target": "Cathepsin B (Homo sapiens, UniProt P07858)", "experiment": "Binding affinity to human liver cathepsin B assessed as protein-conjugate adduct formation at 0.74 MBq incubated for 30 mins in presence of E-64 using 177Lu labelled compound by SDS-PAGE analysis", "conditions": "0.74 M", "summary_of_the_method": "as §3"}}, "note": "Calls of active or inactive are those of the source. The rule behind the calls is not given here.", "data": [{"compound": "Cc1cc(O)cc(C)c1C[C@H](NC(=O)[C@@H]1CCCN1C(=O)[C@H](CCCNC(=N)N)NC(=O)[C@H](CCCNC(=N)N)N(C)C(=O)[C@@H]1CCCN1C(=O)[C@H](CCCCN)NC(=O)[C@@H](CO)NC(=O)[C@@H](CO)NC(=O)[C@@H](CO)NC(=O)[C@H](Cc1cn(CCNC(=O)[C@H](CCCNC(=N)N)NC(=O)[C@H](CC(C)C)NC(=O)C2OC2C(=O)O)nn1)NC(=O)CN1CCN(CC(=O)O)CCN(CC(=O)O)CCN(CC(=O)O)CC1)C(=O)N[C@H](C(=O)N[C@@H](CC(C)C)C(=O)O)C(C)(C)C", "note": "(some centres undefined)", "values": [{"measurement": "Drug uptake", "setting": "[1]", "value": 0.6, "unit": "% ID/g"}, {"measurement": "Drug uptake", "setting": "[2]", "value": 0.07, "unit": "% ID/g"}, {"measurement": "Activity", "setting": "[3]", "value": "Active"}, {"measurement": "Drug uptake", "setting": "[4]", "value": 0.21, "unit": "% ID/g"}, {"measurement": "Ratio", "setting": "[5]", "value": 0.2}, {"measurement": "Ratio", "setting": "[6]", "value": 4}, {"measurement": "Drug uptake", "setting": "[7]", "value": 34, "unit": "% ID/g"}, {"measurement": "Kp at 24 h", "setting": "[8]", "value": 299}, {"measurement": "Drug uptake", "setting": "[9]", "value": 80, "unit": "%"}, {"measurement": "Drug uptake", "setting": "[10]", "value": 60, "unit": "%"}, {"measurement": "Activity", "setting": "[11]", "value": "Active"}, {"measurement": "Drug uptake", "setting": "[12]", "value": 0.7, "unit": "% ID/g"}, {"measurement": "Drug uptake", "setting": "[13]", "value": 47, "unit": "%"}, {"measurement": "Activity", "setting": "[14]", "value": "inactive"}]}]}
